In ChEMBL document CHEMBL4402600, “Discovery of a Dual Tubulin Polymerization and Cell Division Cycle 20 Homologue Inhibitor via Structural Modification on Apcin” (J Med Chem, 2020):

Tests used:
Format in all cases: functional, cell-based
MCF7 = test: Cytotoxicity in human MCF7 cells assessed as reduction in cell viability incubated for 48 hrs by MTT assay; conditions: MCF7, 48 h
Procedure, shortened: (§1)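 Cells grown at 37°C, 5% CO₂ (HepG2, OVCAR-3, Caov-3 in DMEM + 10% FBS; A549, HeLa, A375, MCF-7 in RPMI 1640 + 10% FBS). Seeded at 4-5×10³/well in triplicate, adhered overnight, exposed to 0.03–300 μM (DMSO <0.1%) for 48 h. MTT added for 4 h, formazan dissolved in DMSO, absorbance read. IC50 from dose–response curves, mean ± SD of at least three independent experiments.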

A-375 = test: Cytotoxicity in human A375 cells assessed as reduction in cell viability incubated for 48 hrs by MTT assay; conditions: A-375, 48 h; procedure, shortened: as §1
A549 = test: Cytotoxicity in human A549 cells assessed as reduction in cell viability incubated for 48 hrs by MTT assay; conditions: A549, 48 h; procedure, shortened: as §1
HepG2 = test: Cytotoxicity in human HepG2 cells assessed as reduction in cell viability incubated for 48 hrs by MTT assay; conditions: HepG2, 48 h; procedure, shortened: as §1
HeLa = test: Cytotoxicity in human HeLa cells assessed as reduction in cell viability incubated for 48 hrs by MTT assay; procedure, shortened: as §1
OVCAR-3 = test: Cytotoxicity in human OVCAR3 cells assessed as reduction in cell viability incubated for 48 hrs by MTT assay; conditions: OVCAR-3, 48 h; procedure, shortened: as §1
Caov-3 cell line = test: Cytotoxicity in human Caov3 cells assessed as reduction in cell viability incubated for 48 hrs by MTT assay; conditions: Caov-3, 48 h; procedure, shortened: as §1

SMILES | IC50 (MCF7) [µM] | IC50 (A-375) [µM] | IC50 (A549) [µM] | IC50 (HepG2) [µM] | IC50 (HeLa) [µM] | IC50 (OVCAR-3) [µM] | IC50 (Caov-3 cell line) [µM]
Nc1ncnc2c1cnn2C(NC(=O)OCCN1CCOCC1)C(Cl)(Cl)Cl (stereo unspecified) | 19.3 | 1.2 | 13.4 | 19.5 | < 10 | 0.8 | 1
Cn1c([N+](=O)[O-])cnc1COC(=O)NC(n1cnc2c(N)nc(F)nc21)C(Cl)(Cl)Cl (stereo unspecified) | 1.5 | 2.7 | 0.5 | 3.8 | 0.2 | 0.6 | 0.3
Cc1ncc([N+](=O)[O-])n1CCOC(=O)NC(Nc1cc2ccccc2cn1)C(Cl)(Cl)Cl (stereo unspecified) | 141 | 12.5 | 84.3 | 26 | 38.9 | 109 | 95.2
Cc1ncc([N+](=O)[O-])n1CCOC(=O)NC(Nc1nc(Cl)cc(Cl)n1)C(Cl)(Cl)Cl (stereo unspecified) | 32.4 | 8.1 | 49.5 | 23.3 | 15.6 | 17 | 22.5
Cc1ncc([N+](=O)[O-])n1CCOC(=O)NC(n1cnc2c(N)nc(Cl)nc21)C(Cl)(Cl)Cl (stereo unspecified) | > 300 | 246 | 160 | 7.3 | 218 | 131 | 144
CC(=O)Nc1nc2c(ncn2C(NC(=O)OCCn2c([N+](=O)[O-])cnc2C)C(Cl)(Cl)Cl)c(=O)[nH]1 (stereo unspecified) | > 300 | > 300 | > 300 | > 300 | > 300 | > 300 | > 300
Cc1ncc([N+](=O)[O-])n1CCOC(=O)NC(Nc1nccc(Cl)n1)C(Cl)(Cl)Cl (stereo unspecified) | > 300 | 20 | 94.9 | > 300 | > 300 | > 300 | > 300
Cc1ncc([N+](=O)[O-])n1CCOC(=O)NC(n1cnc2c(N)ncnc21)C(Cl)(Cl)Cl (stereo unspecified) | > 300 | 182 | > 300 | > 300 | > 300 | > 300 | > 300
Cc1ncc([N+](=O)[O-])n1CCOC(=O)NC(n1cnc2c(N(C)C)ncnc21)C(Cl)(Cl)Cl (stereo unspecified) | > 300 | 27.3 | 191 | > 300 | 160 | > 300 | 264
Cn1c([N+](=O)[O-])cnc1COC(=O)NC(n1cnc2c(N)nc(Cl)nc21)C(Cl)(Cl)Cl (stereo unspecified) | 53.3 | 1.2 | 61.4 | 43.8 | 51.2 | 70.4 | 64.3
O=C(NC(Nc1ncnc2c1cnn2C(NC(=O)OCCc1ccccn1)C(Cl)(Cl)Cl)C(Cl)(Cl)Cl)OCCc1ccccn1 (stereo unspecified) | 162 | > 300 | 53.7 | 81.3 | 110 | > 300 | 146
Cc1ncc([N+](=O)[O-])n1CCOC(=O)NC(n1cnc2c(Cl)nc(Cl)nc21)C(Cl)(Cl)Cl (stereo unspecified) | 218 | 68.5 | 72.8 | 54.6 | 142 | 162 | 224
Cc1ccnc(NC(NC(=O)OCCn2c([N+](=O)[O-])cnc2C)C(Cl)(Cl)Cl)n1 (stereo unspecified) | 152 | 37.5 | 27.3 | 31.2 | 94.7 | 164 | 155
Cc1ncc([N+](=O)[O-])n1CCOC(=O)NC(Nc1nccc(N)n1)C(Cl)(Cl)Cl (stereo unspecified) | > 300 | > 300 | > 300 | > 300 | > 300 | > 300 | > 300
Cc1ncc([N+](=O)[O-])n1CCOC(=O)NC(n1cnc2c(NC(=O)c3ccccc3)ncnc21)C(Cl)(Cl)Cl (stereo unspecified) | > 300 | > 300 | 244 | > 300 | > 300 | 225 | > 300
CCOC(=O)NC(n1cnc2c(N)nc(Cl)nc21)C(Cl)(Cl)Cl (stereo unspecified) | 87.2 | 125 | 59.7 | 59 | 152 | 132 | 92.9
Nc1nc(F)nc2c1ncn2C(NC(=O)OCCc1ccccn1)C(Cl)(Cl)Cl (stereo unspecified) | 1 | 0.4 | 3.5 | 1 | 3 | 0.8 | 1.1
Nc1nc(N)c2ncn(C(NC(=O)OCCc3ccccn3)C(Cl)(Cl)Cl)c2n1 (stereo unspecified) | 136 | 300 | 270 | 28.1 | 220 | 30.9 | 29.7
Cc1ncc([N+](=O)[O-])n1CCOC(=O)NC(n1cnc2c(N)nc(N)nc21)C(Cl)(Cl)Cl (stereo unspecified) | > 300 | 170 | > 300 | 19.7 | 120 | > 300 | > 300
Cc1ncc([N+](=O)[O-])n1CCOC(=O)NC(n1cnc2c(OCc3ccccc3)nc(N)nc21)C(Cl)(Cl)Cl (stereo unspecified) | 89.1 | > 300 | 146 | 71.1 | > 300 | > 300 | > 300
Nc1nc(Cl)nc2c1ncn2C(NC(=O)OCc1ccccc1)C(Cl)(Cl)Cl (stereo unspecified) | 138 | > 300 | 78.5 | > 300 | > 300 | 37.9 | 65
Cc1ncc([N+](=O)[O-])n1CCOC(=O)NC(Nc1nccc(=O)[nH]1)C(Cl)(Cl)Cl (stereo unspecified) | > 300 | > 300 | > 300 | > 300 | > 300 | > 300 | > 300
Cc1c(Cl)nc(NC(NC(=O)OCCn2c([N+](=O)[O-])cnc2C)C(Cl)(Cl)Cl)nc1Cl (stereo unspecified) | 114 | 11.9 | 184 | 13.6 | 27.1 | 25 | 31.2
Cc1ncc([N+](=O)[O-])n1CCOC(=O)NC(n1cnc2c(Cl)nc(N)nc21)C(Cl)(Cl)Cl (stereo unspecified) | > 300 | > 300 | > 300 | > 300 | 57.3 | > 300 | > 300
Cc1ncc([N+](=O)[O-])n1CCOC(=O)NC(Nc1nc(Cl)c(N)c(Cl)n1)C(Cl)(Cl)Cl (stereo unspecified) | 20.6 | 14 | 31.9 | 25.8 | 17.5 | 21.1 | 19.2
Cc1ncc([N+](=O)[O-])n1CCOC(=O)NC(n1cnc2ccccc21)C(Cl)(Cl)Cl (stereo unspecified) | > 300 | > 300 | > 300 | > 300 | 214 | > 300 | > 300
Cc1ncc([N+](=O)[O-])n1CCOC(=O)NC(n1cnc2c(Cl)nc(F)nc21)C(Cl)(Cl)Cl (stereo unspecified) | 62.1 | 121 | > 300 | 55.1 | > 300 | > 300 | > 300
Cc1ncc([N+](=O)[O-])n1CCOC(=O)NC(n1cnc2c(Cl)ncnc21)C(Cl)(Cl)Cl (stereo unspecified) | > 300 | > 300 | > 300 | > 300 | > 300 | > 300 | > 300
